Source: PubChem BioAssay
Most compounds without a hit are left out; they make up all but 3.9% or so of the library.
HSP90 inh: HSP90 inhibitors, primary screen, cell lysate, luminescence; 290,000 tested, 0.91% active; Rabbit reticulocyte lysate, luciferase refolding luminescence, 3 h; AID 1789, 2009; inhibition, % at 5.6 µM;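 active means inhibition above the screen-wide mean plus 3 SD, computed separately per campaign, cut at about 16% in these data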;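 further: 0% = DMSO wells and 100% = 60 µM geldanamycin wells; inhibitors lower the luminescence because luciferase stays unfolded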
DNA FID counter: compounds displacing fluorescent DNA intercalator, primary screen, artefact control for HCV NS3 helicase inhibitor project, biochemical, FID fluorescence; DNA fluorescent intercalator displacement; AID 1845, 2009; 290,000 tested, 0.17% active; inhibition, % at 7.9 µM; in the data active means inhibition above about 37%;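 further: 0% = vehicle and 100% = reference compound; higher means more ethidium bromide displaced from hairpin DNA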
HSF1 activator: HSF-1 activators, primary screen, NIH3T3-HGL cells, MG132 stress, luminescence, single point; NIH3T3-HGL HSF-1 luciferase reporter, 8 h; 100% = twice DMSO control signal; activation, % at 9 µM; 300,000 tested, 1.7% active; AID 504408, 2011;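 active means mean replicate activation of at least 50% with a set share of replicates each reaching 50%; inconclusive means only one of those two conditions met; inactive means mean below 50% and too few replicates reaching it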;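 further: 0% = median of the neutral control wells and 100% = twice that signal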
HCV NS3 hel inh: inhibitors of HCV NS3 helicase, primary screen, biochemical, Cy5 molecular beacon fluorescence; Hepatitis C virus NS3 helicase; NS3 helicase DNA unwinding; inhibition, % at 10.9 µM; 290,000 tested, 0.56% active; AID 1800, 2009;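 active means inhibition above the mean of all tested compounds plus 3 SD, set per campaign, cut at about 35% in these data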;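 further: 0% = DMSO wells and 100% = thioflavine S control wells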
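assay system = NS3 helicase fragment of HCV | buffer or medium = MOPS pH 6.5, MgCl2, DTT, Tween20, BSA | timing = 60 min unwinding reaction at 25 °C after ATP addition | signal = Cy5 beacon fluorescence read at start and 1 h | read-out basis = % inhibition of unwinding | control set = low DMSO, high thioflavine S at 110 µM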
HSF1 inhib: HSF1 inhibitors in luciferase reporter cells, primary screen, cell-based, NIH3T3, luminescence | 300,000 tested, 0.77% active | activity change, negative = inhibition, % at 7.5 µM (by protocol) | NIH3T3-HGL HSE-luciferase, MG132-induced, luminescence 8 h; hits give low values;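 active means more than half of replicate wells show activity change below -50%, luminescence cut by over half; inconclusive means some wells, but at most half, below -50%; inactive means no replicate well below -50%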;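 further: luciferase reports HSF-1 transcriptional activity via heat shock element; 0% = median of DMSO wells and -100% = zero luminescence signal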
core dimer inh: inhibitors of HCV core protein dimerization, primary screen, biochemical, TR-FRET, high-throughput; TR-FRET GST/Flag-core106 dimerization, 1536-well; inhibition, % at 5 µM; 300,000 tested, 0.33% active; AID 1899, 2009;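 active means inhibition above the mean of all tested compounds plus 3 SD, set per screening campaign, cut at about 45% in these data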
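Assay system – GST-tagged and Flag-tagged HCV core protein residues 1-106 · Quantity – core106 proteins, GST 13.5 nM and Flag 17 nM · Benchmarks – unlabelled core106 and no-GST-core106 wells · Read-out basis – percent inhibition of core106 dimerization signal · Detection – time-resolved FRET, ex 340 nm, em 617 and 671 nm · Schedule – 4 h at 22.5 °C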
Active calls of the source: *.

What do the screens show for `N#C/C(=C/c1ccc(N2CCCCCC2)o1)c1cccc(F)c1`?
HSP90 inh: 2; DNA FID counter: -18; HSF1 activator: 81*; HCV NS3 hel inh: 10; HSF1 inhib: 48; core dimer inh: 0

What do the screens show for `C/C(=N/NC(=O)c1ccoc1C)c1ccc(NC(=O)C2CCCC2)cc1`?
HSP90 inh: 1; DNA FID counter: 0; HSF1 activator: 39; HCV NS3 hel inh: -10; HSF1 inhib: 25; core dimer inh: -8

Results for CSCCC1C(C#N)=C(N)Oc2n[nH]c(-c3cccs3)c21 (centres undefined) ?
HSP90 inh: 4; DNA FID counter: -8; HSF1 activator: 5; HCV NS3 hel inh: 15; HSF1 inhib: 8; core dimer inh: 12

How did COc1cc(CN2CCNC(=O)C2CC(=O)N(C)Cc2ncc[nH]2)cc(OC)c1 (centres undefined) do in these assays?
HSP90 inh: 1; DNA FID counter: -3; HSF1 activator: 3; HCV NS3 hel inh: 11; HSF1 inhib: -1; core dimer inh: -3

What do the screens show for `CCCC(C)NC(=O)C1c2ccccc2Oc2ccccc21` (centres undefined)?
HSP90 inh: 1; DNA FID counter: -8; HSF1 activator: -67; HCV NS3 hel inh: -4; HSF1 inhib: -61*; core dimer inh: 1

What do the screens show for `Cc1cc([N+](=O)[O-])ccc1NC(=O)c1ccco1`?
HSP90 inh: 1; DNA FID counter: -11; HSF1 activator: 9; HCV NS3 hel inh: -2; HSF1 inhib: -3; core dimer inh: -6

How did CCOc1ccc(NC(=S)Nc2ccc(C)c([N+](=O)[O-])c2)cc1 do in these assays?
HSP90 inh: 17*; DNA FID counter: 1; HSF1 activator: 22; HCV NS3 hel inh: 14; HSF1 inhib: 23; core dimer inh: 0

What do the screens show for `CN(C1=C(NC(=O)c2ccccc2)C(=O)c2ccccc2C1=O)C1CCS(=O)(=O)C1` (centres undefined)?
HSP90 inh: -2; DNA FID counter: 1; HSF1 activator: 66*; HCV NS3 hel inh: -19; HSF1 inhib: 26; core dimer inh: 20

How did Cc1c2cnn(CC(=O)Nc3c(F)c(F)cc(F)c3F)c(=O)c2c(C)n1Cc1ccccc1F do in these assays?
HSP90 inh: 0; DNA FID counter: -24; HSF1 activator: 0; HCV NS3 hel inh: 17; HSF1 inhib: -4; core dimer inh: 55*

What do the screens show for `COc1ccc(C(=O)NC(=C(Cl)Cl)S(=O)(=O)c2ccc(C)cc2)cc1`?
HSP90 inh: 3; DNA FID counter: -18; HSF1 activator: 10; HCV NS3 hel inh: -4; HSF1 inhib: 13; core dimer inh: 2

Results for Cc1cc(Oc2ccc(C#N)cc2)nc(NCc2ccccc2)n1 ?
HSP90 inh: 0; DNA FID counter: 6; HSF1 activator: -24; HCV NS3 hel inh: 2; HSF1 inhib: -7; core dimer inh: 8

What do the screens show for `C=CS(=O)(=O)c1ccc(Oc2ccc(S(=O)(=O)C=C)cc2)cc1`?
HSP90 inh: 14; DNA FID counter: -5; HSF1 activator: -92; HCV NS3 hel inh: -8; HSF1 inhib: -93*; core dimer inh: 18

How did O=C(CCN1C(=O)c2ccccc2S1(=O)=O)Nc1cc(Cl)ccc1Cl do in these assays?
HSF1 activator: 0; HSF1 inhib: 1; core dimer inh: -5

Results for CC1Cc2ccccc2N1C1=CC(=O)CCC1 (centres undefined) ?
HSP90 inh: 1; DNA FID counter: -11; HSF1 activator: 3; HCV NS3 hel inh: 0; HSF1 inhib: 2; core dimer inh: -2

Results for COc1ccccc1NC(=O)CN1C(=O)CC(C)S(=O)(=O)c2ccccc21 (centres undefined) ?
HSP90 inh: 1; DNA FID counter: -6; HSF1 activator: -13; HCV NS3 hel inh: 4; HSF1 inhib: -4; core dimer inh: 0

What do the screens show for `Cc1cc(C)n(CC(=O)NC2C(=O)N3C(C(=O)O)=C(CSc4nnc(C)s4)CSC23)n1` (centres undefined)?
HSP90 inh: -4; DNA FID counter: -22; HSF1 activator: 9; HCV NS3 hel inh: 6; HSF1 inhib: -1; core dimer inh: -1

How did COc1ccccc1NC(=O)CCc1nc(-c2ccccc2F)no1 do in these assays?
HSP90 inh: -5; DNA FID counter: -13; HSF1 activator: 5; HCV NS3 hel inh: -1; HSF1 inhib: -4; core dimer inh: -3

Results for C#CCOCCOCCOCCNc1nc(N2CCN(C(=O)[C@H](CCCCN)n3cc([C@@H](N)C(C)CC)nn3)CC2)nc(N2CCN(C(=O)[C@H](Cc3ccc(O)cc3)n3cc([C@@H](N)CC(C)C)nn3)CC2)n1 (some centres undefined) ?
HSP90 inh: 6; DNA FID counter: 49*; HSF1 activator: -24; HCV NS3 hel inh: -68; HSF1 inhib: -13; core dimer inh: -18

How did CCN(CC)c1ccc(NS(=O)(=O)c2ccc(OC)cc2)cc1 do in these assays?
HSP90 inh: -2; DNA FID counter: -4; HSF1 activator: 15; HCV NS3 hel inh: 10; HSF1 inhib: 3; core dimer inh: -12

How did Cc1nc(C)c(-c2csc(Nc3cccc(O)c3)n2)s1 do in these assays?
HSP90 inh: -6; DNA FID counter: -7; HSF1 activator: 10; HCV NS3 hel inh: -13; HSF1 inhib: -11; core dimer inh: -20

What do the screens show for `COc1cc(-c2cc(C(=O)NCc3ccco3)c3ccccc3n2)cc(OC)c1OC`?
HSP90 inh: -2; DNA FID counter: -37; HSF1 activator: -17; HCV NS3 hel inh: -2; HSF1 inhib: -2; core dimer inh: 3

Results for Cc1ccc(C(=O)/C=C/c2ccc(-c3ccc(C)cc3)o2)cc1 ?
HSP90 inh: -5; DNA FID counter: -8; HSF1 activator: 56*; HCV NS3 hel inh: 24; HSF1 inhib: 27; core dimer inh: 32

How did Cc1ccc(-c2[nH]ncc2/C=N/n2c(C)nc3ccccc3c2=O)cc1 do in these assays?
HSP90 inh: 0; DNA FID counter: -1; HSF1 activator: -60; HCV NS3 hel inh: -10; HSF1 inhib: -52*; core dimer inh: 6

Results for O=C(N/N=C/c1ccco1)c1cc(-c2ccncc2)nc2ccccc12 ?
HSP90 inh: 1; DNA FID counter: -15; HSF1 activator: 19; HCV NS3 hel inh: 8; HSF1 inhib: 1

What do the screens show for `CC(=O)c1cc(NC(=O)c2ccc(C)cc2)c(=O)oc1C`?
HSP90 inh: 0; DNA FID counter: -1; HSF1 activator: 43; HCV NS3 hel inh: 11; HSF1 inhib: 37; core dimer inh: 5

Results for c1cnc(SCCOc2ccc3c(c2)CCC3)nc1 ?
HSP90 inh: 1; DNA FID counter: 2; HSF1 activator: 57*; HCV NS3 hel inh: -1; HSF1 inhib: 26; core dimer inh: 0
